# Measurements from ChEMBL document CHEMBL3259808, “Optimization of antitrypanosomatid agents: identification of nonmutagenic drug candidates with in vivo activity” (J Med Chem, 2014).
# What was measured:
# [1] = Selectivity index, ratio of IC50 for mouse J774.1 cells to IC50 for Trypanosoma cruzi Tulahuen 2 epimastigotes; assay type: toxicity; conditions: read-out: Ratio IC50
# In short: (§1)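 J774.1 macrophages grown in DMEM with 10% heat-inactivated FCS and allowed to attach 48 h, then exposed 48 h at 37 °C to 12.5–400.0 μM. Triplicates. MTT 0.1 mg/mL for 3 h, read at 560 nm; IC50 by linear regression against the solvent control. SI = IC50 J774.1 / parasite IC50 (Sylvio X-10 amastigotes or Tulahuen 2 epimastigotes, the latter measured by A600 growth inhibition at day 5).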
# Trypanosoma cruzi [2] = experiment: Antitrypanosomal activity against Trypanosoma cruzi Tulahuen 2 epimastigotes assessed as growth inhibition after 5 days; assay type: functional, organism-based; conditions: Trypanosoma cruzi, Tulahuen 2, 120 h
# In short: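 Epimastigotes were grown axenically at 28 °C in BHI-tryptose with 5% FBS and seeded from a 5–7 day culture at 1 × 10⁶ cells/mL. Drug from a DMSO stock was added (final DMSO ≤0.4%; the control contained 0.4% DMSO). Duplicates were run. A600 was read at day 5, and % inhibition was calculated relative to day-0 and control readings. IC50 = concentration that halves the absorbance ratio.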
# Salmonella typhimurium [3] = experiment: Mutagenic activity in Salmonella typhimurium TA98 at 0.3 to 40 ug/plate by Ames test in presence of mouse liver S9 fraction; assay type: toxicity, organism-based; conditions: salmonella enterica subsp. enterica serovar typhimurium
# In short: (§2)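 Ames plate-incorporation assay with S. typhimurium TA98 in Vogel-Bonner E minimal glucose agar. Toxicity toward the bacteria was checked first. DMSO solutions were run in triplicate at five consecutive third-dilutions, starting at the highest non-toxic dose. Positive controls were 4-nitro-o-phenylenediamine (20.0 μg/plate) and 2-aminofluorene (10.0 μg/plate); DMSO was the negative control. Revertants were counted manually. A compound was called mutagenic when revertants were at least twice the negative control at two or more consecutive doses.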
# Salmonella typhimurium [4] = experiment: Mutagenic activity in Salmonella typhimurium TA98 at 0.3 to 40 ug/plate by Ames test; assay type: toxicity, organism-based; conditions: salmonella enterica subsp. enterica serovar typhimurium; in short: as §2
# [5] = Stability of the compound in aqueous solution assessed as compound remaining at 1 mM at pH 7.4 after 1 hr by TLC analysis; assay type: physicochemical; conditions: aqueous solution, pH 7.4; read-out: Stability
# In short: (§3)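 DMSO stocks diluted to final 1 mM in KCl·HCl pH 1.0, citrate pH 6.0, Tris·HCl pH 7.4 or borax·HCl pH 9.0 buffer. Incubated 1 h at 37 °C, then ethyl acetate extracts checked by TLC for decomposition products.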
# Salmonella typhimurium [6] = experiment: Mutagenic activity in Salmonella typhimurium TA1537 at 6 to 500 ug/plate by Ames test in presence of mouse liver S9 fraction; assay type: toxicity, organism-based; conditions: salmonella enterica subsp. enterica serovar typhimurium
# In short: (§4)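 Plate-incorporation Ames test on minimal glucose agar with 500 μL Aroclor-treated mouse liver S9 added. DMSO solutions were tested at five consecutive 3-fold dilutions from the highest non-toxic dose, in triplicate, with a DMSO negative control. Revertants were counted manually; a compound was scored mutagenic when revertants were at least twice the negative control for two or more consecutive doses.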
# Mus musculus = experiment: Toxicity in BALB/c mouse assessed as mortality at 100 mg/kg/day, po for 14 days; assay type: organism-based; parameters: route oral; conditions: in vivo, 336 h
# In short: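 Uninfected female BALB/c mice (n = 2/group) received intragastric gavage daily for 14 days in saline/Tween 80 (4:1). They were weighed and monitored daily, then sacrificed for macroscopic necropsy of organs.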
# Salmonella typhimurium [7] = experiment: Mutagenic activity in Salmonella typhimurium TA1537 at 6 to 500 ug/plate by Ames test; assay type: toxicity, organism-based; conditions: salmonella enterica subsp. enterica serovar typhimurium
# In short: (§5)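 Direct plate incubation on minimal glucose agar (Vogel-Bonner E). Compound toxicity to the bacteria was checked first. DMSO solutions were tested at five consecutive 3-fold dilutions, starting from the highest non-toxic dose, in triplicate, without metabolic activation. DMSO served as negative control. Revertants were counted manually; mutagenic = revertants at least double the negative control at two or more consecutive doses.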
# Salmonella typhimurium [8] = experiment: Mutagenic activity in Salmonella typhimurium TA102 at 6 to 500 ug/plate by Ames test in presence of mouse liver S9 fraction; assay type: toxicity, organism-based; conditions: salmonella enterica subsp. enterica serovar typhimurium; in short: as §4
# [9] = Selectivity index, ratio of IC50 for African green monkey Vero cells to IC50 for Trypanosoma cruzi Sylvio X-10 amastigotes; assay type: toxicity, cell-based; conditions: read-out: Ratio IC50
# In short: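 VERO cytotoxicity: cells exposed 48 h at 37 °C, 5% CO2 to serial dilutions from a maximum of 2000 μM (DMSO stocks; DMSO <0.1% control); growth inhibition read by MTT at 570 nm. Amastigote IC50: Sylvio X-10-infected VERO cells, five doses, infected cells counted among 300 (Giemsa), quadruplicate, three experiments, sigmoidal fit. SI = IC50 VERO / IC50 amastigote.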
# [10] = Stability of the compound in aqueous solution assessed as compound remaining at 1 mM at pH 9 after 1 hr by TLC analysis; assay type: physicochemical; conditions: aqueous solution, pH 9; read-out: Stability; in short: as §3
# [11] = Stability of the compound in aqueous solution assessed as compound remaining at 1 mM at pH 6 after 1 hr by TLC analysis; assay type: physicochemical; conditions: aqueous solution, pH 6; read-out: Stability; in short: as §3
# Salmonella typhimurium [12] = experiment: Mutagenic activity in Salmonella typhimurium TA1535 at 6 to 500 ug/plate by Ames test in presence of mouse liver S9 fraction; assay type: toxicity, organism-based; conditions: salmonella enterica subsp. enterica serovar typhimurium; in short: as §4
# Salmonella typhimurium [13] = experiment: Mutagenic activity in Salmonella typhimurium TA98 at 6 to 500 ug/plate by Ames test; assay type: toxicity, organism-based; conditions: salmonella enterica subsp. enterica serovar typhimurium; in short: as §2
# Trypanosoma cruzi [14] = experiment: (§6) Antitrypanosomal activity against Trypanosoma cruzi CL Brener infected in BALB/c mouse assessed as peak of maximum parasitemia at 107 umol/kg/day, po administered in cholesterol/surfactant/phosphate buffer in 19 day schedule including 5 days of dosing 2 days of resting and final 4 days of dosing measured up to 60 days relative to control; assay type: functional
# In short: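 Male BALB/c mice (n = 6/group) were infected i.p. with 10³ blood trypomastigotes. From day 6 they were dosed orally in microemulsion vehicle on a schedule of 5 days on, 2 off, 5 on, 2 off, 4 on. Controls received vehicle. Parasitemia was counted weekly in tail-vein blood for 60 days, and mortality was recorded.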
# [15] = Stability of the compound in aqueous solution assessed as compound remaining at 1 mM at 37 degC after 1 hr by TLC analysis in presence of rat liver microsomal fraction; conditions: microsomes, 1000 µM
# In short: (§7)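 Rat liver cytosolic (100 000g supernatant) and microsomal (100 000g pellet, washed and resuspended in Tris·HCl) fractions, fresh or stored at −80 °C; protein measured by BCA. Compound incubated with the fraction 1 h at 37 °C and analysed by TLC of extracts.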
# Trypanosoma cruzi [16] = experiment: Antitrypanosomal activity against Trypanosoma cruzi Sylvio X-10 amastigotes infected in African green monkey Vero cells assessed as eradication of amastigotes after 5 days by Giemsa staining-based assay; assay type: functional, organism-based; conditions: Sylvio X-10, Vero, 120 h
# In short: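 VERO cells in RPMI 1640 with 10% hiFCS were allowed to adhere for 24 h at 37 °C in 5% CO₂, then infected with tissue-derived trypomastigotes at 10:1. Free parasites were washed off after 24 h, and cultures were treated at five compound doses (text gives 72 h / 5 days). Cultures were methanol-fixed and Giemsa-stained, and infected cells were counted among 300. Quadruplicates were run in three independent experiments. IC50/IC90 were obtained by sigmoidal regression.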
# Salmonella typhimurium [17] = experiment: Mutagenic activity in Salmonella typhimurium TA1535 at 6 to 500 ug/plate by Ames test; assay type: toxicity, organism-based; conditions: salmonella enterica subsp. enterica serovar typhimurium; in short: as §5
# [18] = Stability of the compound in aqueous solution assessed as compound remaining at 1 mM at 37 degC after 1 hr by TLC analysis in presence of rat liver cytosolic fraction; assay type: ADME; conditions: cytosol, 1000 µM; in short: as §7
# Salmonella typhimurium [19] = experiment: Mutagenic activity in Salmonella typhimurium TA100 at 6 to 500 ug/plate by Ames test in presence of mouse liver S9 fraction; assay type: toxicity, organism-based; conditions: salmonella enterica subsp. enterica serovar typhimurium; in short: as §4
# Salmonella typhimurium [20] = experiment: Mutagenic activity in Salmonella typhimurium TA102 at 6 to 500 ug/plate by Ames test; assay type: toxicity, organism-based; conditions: salmonella enterica subsp. enterica serovar typhimurium; in short: as §5
# Trypanosoma cruzi [21] = experiment: as §6, with “mouse survival” for “peak of maximum parasitemia”; assay type: functional
# In short: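 Oral gavage of infected male BALB/c mice at 50 mg/kg/day in cholesterol/surfactant/phosphate buffer pH 7.4 microemulsion, from day 6 postinfection. Schedule: 5 days dosing, 2 rest, 5 dosing, 2 rest, 4 dosing. n = 6/group, with vehicle controls. Parasitemia was read weekly in tail-vein blood for 60 days and mortality recorded.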
# [22] = Stability of the compound in eumulgin HRE 40, sodium oleate, soya phosphatidylcholine, cholesterol, and phosphate buffer at pH 7.4 at 4 degC; assay type: physicochemical
# In short: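 Storage stability of the compound in vehicle V2, a microemulsion of surfactant (Eumulgin HRE 40/sodium oleate/soya phosphatidylcholine, 10%), cholesterol oil phase (10%) and pH 7.4 phosphate buffer (80%), followed over 1 week at 4 °C.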
# Salmonella typhimurium [23] = experiment: Mutagenic activity in Salmonella typhimurium TA100 at 6 to 500 ug/plate by Ames test; assay type: toxicity, organism-based; conditions: salmonella enterica subsp. enterica serovar typhimurium; in short: as §5
# [24] = Selectivity index, ratio of IC50 for mouse J774.1 cells to IC50 for Trypanosoma cruzi Sylvio X-10 amastigotes; assay type: toxicity; conditions: read-out: Ratio IC50; in short: as §1
structure (smiles),measurement,setting,value
C=CCn1c(C)cs\c1=N/N=C/C=C/c1cccs1,selectivity ratio,[1],< 7
same,IC50,Trypanosoma cruzi [2],> 25000 nM
same,Activity,Salmonella typhimurium [3],Non-toxic
same,Activity,Salmonella typhimurium [4],Non-toxic
Br.C=CCn1c(-c2ccc3ccccc3c2)cs\c1=N/N=C/C=C/c1ccco1,"remaining at 1 h, 1000 µM",[5],> 95%
same,Activity,Salmonella typhimurium [6],Non-toxic
same,Activity,Mus musculus,Non-toxic
same,IC50,Trypanosoma cruzi [2],2400 nM
same,Activity,Salmonella typhimurium [7],Non-toxic
same,Activity,Salmonella typhimurium [8],Non-toxic
same,selectivity ratio,[9],> 1000
same,"remaining at 1 h, 1000 µM",[10],> 95%
same,"remaining at 1 h, 1000 µM",[11],> 95%
same,Activity,Salmonella typhimurium [12],Non-toxic
same,Activity,Salmonella typhimurium [13],Non-toxic
same,Time,Trypanosoma cruzi [14],42 days
same,Stability,[15],Stable
same,IC50,Trypanosoma cruzi [16],< 210 nM
same,Activity,Salmonella typhimurium [17],Non-toxic
same,Stability,[18],Stable
same,Activity,Salmonella typhimurium [19],Non-toxic
same,Activity,Salmonella typhimurium [20],Non-toxic
same,survival at 107 µmol/kg,Trypanosoma cruzi [21],100%
same,Stability,[22],Stable
same,Activity,Salmonella typhimurium [23],Non-toxic
same,selectivity ratio,[24],> 120
